Experiment [1] concerns the target Secreted aspartic protease 2 (Candida albicans) (UniProt P0CS83). Briefly: Inhibition of Candida albicans SAP2 at 10 uM by spectrophotometry. The essentials:
(§1)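 Sample was mixed with 1% (w/v) BSA substrate in 50 mM sodium citrate, pH 3.2, plus SAP2 protease (1 μg/mL stock solution) and incubated 30 min at 37 °C. The reaction was stopped with 10% TCA, kept 30 min on ice, and centrifuged; supernatant A280 was read. Percent inhibition was taken from ΔOD, with control proteinase minus proteinase plus pepstatin A set as 100%.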

For experiment [2] the target is unchanged. Briefly: Inhibition of Candida albicans SAP2 at 10 uM by spectrophotometry relative to pepstatin A. In short, it runs like this: as §1

Secreted aspartic protease 2 (Candida albicans), sequence (P0CS83 57-398 limits assumed): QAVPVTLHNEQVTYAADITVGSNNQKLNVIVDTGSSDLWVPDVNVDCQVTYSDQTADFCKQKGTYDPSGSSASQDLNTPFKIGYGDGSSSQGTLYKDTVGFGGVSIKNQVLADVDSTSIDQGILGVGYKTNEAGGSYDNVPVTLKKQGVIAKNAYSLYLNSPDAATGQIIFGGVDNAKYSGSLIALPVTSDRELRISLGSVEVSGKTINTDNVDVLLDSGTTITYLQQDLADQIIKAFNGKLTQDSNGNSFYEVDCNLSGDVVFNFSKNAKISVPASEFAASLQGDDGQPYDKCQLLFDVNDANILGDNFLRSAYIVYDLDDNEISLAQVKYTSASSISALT

What is called inhibition is the change of the read-out against control, counted positive when it falls. Low values mean little suppression, high ones strong suppression. `CN(CCN)C(=O)[C@@H]1O[C@@H]2O[C@H]1C(=O)N(Cc1ccccc1)[C@H]2Cc1ccccc1`: the inhibition in experiment [1] is 17%; in experiment [2], 87%.
Regarding `CNC(=O)[C@@H]1O[C@@H]2O[C@H]1C(=O)N(Cc1ccccc1)[C@H]2Cc1ccccc1`, the inhibition in experiment [1] is 29%; in experiment [2], 87%.
Taken in the same sequence, the figures for `CCOC(=O)N1CCN(C(=O)[C@@H]2O[C@@H]3O[C@H]2C(=O)N(Cc2ccccc2)[C@H]3Cc2ccccc2)CC1` were 17% and 87%.
Take `O=C([C@@H]1O[C@@]2(c3ccccc3)CN(C(c3ccccc3)c3ccccc3)C(=O)[C@@H]1O2)N1CCOCC1`: the inhibition in experiment [1] is 5%; in experiment [2] it was 19%.
The corresponding values for `CC(C)CCNC(=O)[C@@H]1O[C@@H]2O[C@H]1C(=O)N(Cc1ccccc1)[C@H]2Cc1ccccc1` are 29% and 87%.
Consider `CCCNC(=O)[C@@H]1O[C@@H]2O[C@H]1C(=O)N(Cc1ccccc1)[C@H]2Cc1ccccc1`, for which the inhibition in experiment [1] was 36%; in experiment [2], 73%.
Take `CCCCCNC(=O)[C@@H]1O[C@H]2CN(Cc3ccccc3)C(=O)[C@@H]1O2`: the results for the inhibition in experiment [1] and in experiment [2] were 22% and 87%, respectively.
The corresponding values for `O=C([C@@H]1O[C@@]2(c3ccccc3)CN(C(c3ccccc3)c3ccccc3)C[C@@H]1O2)N1CCCCC1` are 6% and 23%.
As for `C#CCNC(=O)[C@@H]1O[C@@H]2O[C@H]1C(=O)N(Cc1ccccc1)[C@H]2Cc1ccccc1`, the results for the inhibition in experiment [1] and in experiment [2] were 8% and 42%, respectively.
Regarding `CC(C)C[C@@H](CO)NC(=O)[C@@H]1O[C@@H]2O[C@H]1C(=O)N(Cc1ccccc1)[C@H]2Cc1ccccc1`, the inhibition in experiment [1] came out at 17%; in experiment [2], 87%.
As for `O=C([C@@H]1O[C@@H]2O[C@H]1C(=O)N(Cc1ccccc1)[C@H]2Cc1ccccc1)N1CCSCC1`, the inhibition in experiment [1] amounted to 13%; in experiment [2], 40%.
Regarding `CN(CCN)C(=O)[C@@H]1O[C@H]2CN(Cc3ccccc3)C[C@@H]1O2`, the results for the inhibition in experiment [1] and in experiment [2] were 2% and 6%, respectively.
Take `O=C([C@@H]1O[C@@H]2O[C@H]1C(=O)N(Cc1ccccc1)[C@H]2Cc1ccccc1)N1CCN(CCO)CC1`: the values for the inhibition in experiment [1] and in experiment [2] were 13% and 40%, respectively.
The corresponding values for `O=C([C@@H]1O[C@H]2CN(Cc3ccccc3)C[C@@H]1O2)N1CCOCC1` are 2% and 6%.
Consider `O=C([C@@H]1O[C@@]2(c3ccccc3)CN(C(c3ccccc3)c3ccccc3)C(=O)[C@@H]1O2)N1CCN(CCO)CC1`, for which the values for the inhibition in experiment [1] and in experiment [2] were 5% and 19%, respectively.
Taken in the same sequence, the figures for `CN(CCN)C(=O)[C@@H]1O[C@@]2(c3ccccc3)CN(C(c3ccccc3)c3ccccc3)C[C@@H]1O2` were 6% and 23%.
Turning to `O=C(NC1CCCCC1)[C@@H]1O[C@@H]2O[C@H]1C(=O)N(Cc1ccccc1)[C@H]2Cc1ccccc1`, the inhibition is 36% in experiment [1] and 73% in experiment [2].
On to `C#CCNC(=O)[C@@H]1O[C@H]2CN(Cc3ccccc3)C[C@@H]1O2`, for which the inhibition in experiment [1] was 3%; in experiment [2] it was 13%.
On to `O=C(NC1CCCCC1)[C@@H]1O[C@@]2(c3ccccc3)CN(C(c3ccccc3)c3ccccc3)C(=O)[C@@H]1O2`, for which the inhibition in experiment [1] and in experiment [2] was 0% throughout.
Regarding `O=C([C@@H]1O[C@@]2(c3ccccc3)CN(C(c3ccccc3)c3ccccc3)C[C@@H]1O2)N1CCSCC1`, the results for the inhibition in experiment [1] and in experiment [2] were 6% and 23%, respectively.
Turning to `CC(NC(=O)[C@@H]1O[C@@]2(c3ccccc3)CN(C(c3ccccc3)c3ccccc3)C(=O)[C@@H]1O2)c1ccccc1` (some centres not stated), the inhibition in experiment [1] and in experiment [2] was 0% in each case.
For `CCOC(=O)C1CCN(C(=O)[C@@H]2O[C@@]3(c4ccccc4)CN(C(c4ccccc4)c4ccccc4)C[C@@H]2O3)CC1`, the inhibition in experiment [1] came to 6%; in experiment [2], 23%.
As for `CCOC(=O)C1CCN(C(=O)[C@@H]2O[C@@]3(c4ccccc4)CN(C(c4ccccc4)c4ccccc4)C(=O)[C@@H]2O3)CC1`, the inhibition in experiment [1] amounted to 5%; in experiment [2] it was 19%.
Taken in the same sequence, the figures for `CCCCCCNC(=O)[C@@H]1O[C@@H]2O[C@H]1C(=O)N(Cc1ccccc1)[C@H]2Cc1ccccc1` were 8% and 42%.
For the compound `O=C([C@@H]1O[C@H]2CN(Cc3ccccc3)C[C@@H]1O2)N1CCSCC1`, the inhibition in experiment [1] was 2%; in experiment [2], 6%.
`O=C([C@@H]1O[C@@H]2O[C@H]1C(=O)N(Cc1ccccc1)[C@H]2Cc1ccccc1)N1CCCNCC1`: the inhibition in experiment [1] is 17%; in experiment [2] it was 87%.
Regarding `CCCCCNC(=O)[C@@H]1O[C@@]2(c3ccccc3)CN(C(c3ccccc3)c3ccccc3)C(=O)[C@@H]1O2`, the inhibition in experiment [1] and in experiment [2] was 0% throughout.
Regarding `COC(=O)[C@H](CC(C)C)N1C[C@@]2(C)O[C@H](C(=O)N3CCN(Cc4ccccc4)CC3)[C@H](O2)C1=O`, the inhibition in experiment [1] amounted to 28%; in experiment [2] it was 57%.
With `O=C([C@@H]1O[C@H]2CN(Cc3ccccc3)C[C@@H]1O2)N1CCCCC1`, the inhibition in experiment [1] is 2%; in experiment [2] it was 6%.
With `O=C(NC1CC1)[C@@H]1O[C@H]2CN(Cc3ccccc3)C[C@@H]1O2`, the inhibition came to 3% in experiment [1] and 13% in experiment [2].
Take `CCOC(=O)N1CCN(C(=O)[C@@H]2O[C@@]3(c4ccccc4)CN(C(c4ccccc4)c4ccccc4)C(=O)[C@@H]2O3)CC1`: the inhibition in experiment [1] stood at 5%; in experiment [2] it was 19%.
Turning to `CCCNC(=O)[C@@H]1O[C@H]2CN(Cc3ccccc3)C[C@@H]1O2`, the figures for the inhibition in experiment [1] and in experiment [2] were 3% and 13%, respectively.
Take `O=C([C@@H]1O[C@@H]2O[C@H]1C(=O)N(Cc1ccccc1)[C@H]2Cc1ccccc1)N1CCOCC1`: the values for the inhibition in experiment [1] and in experiment [2] were 13% and 40%, respectively.
Take `O=C(NCC(F)(F)F)[C@@H]1O[C@@H]2O[C@H]1C(=O)N(Cc1ccccc1)[C@H]2Cc1ccccc1`: the results for the inhibition in experiment [1] and in experiment [2] were 8% and 42%, respectively.
As to `CC(C)CNC(=O)[C@@H]1O[C@H]2CN(Cc3ccccc3)C(=O)[C@@H]1O2`, the inhibition in experiment [1] was found to be 4%; in experiment [2], 18%.
Consider `CCCCNC(=O)[C@@H]1O[C@@]2(c3ccccc3)CN(C(c3ccccc3)c3ccccc3)C[C@@H]1O2`, for which the values for the inhibition in experiment [1] and in experiment [2] were 3% and 12%, respectively.
As for `O=C(NC1CC1)[C@@H]1O[C@@H]2O[C@H]1C(=O)N(Cc1ccccc1)[C@H]2Cc1ccccc1`, the inhibition stood at 29% in experiment [1] and 87% in experiment [2].
As to `CCCCNC(=O)[C@@H]1O[C@@H]2O[C@H]1C(=O)N(Cc1ccccc1)[C@H]2Cc1ccccc1`, the inhibition in experiment [1] is 8%; in experiment [2], 42%.
For `NC(=O)C1O[C@H]2CN(Cc3ccccc3)C(=O)[C@@H]1O2` (single isomer, unassigned), the results for the inhibition in experiment [1] and in experiment [2] were 4% and 18%, respectively.
As for `CC(C)CCNC(=O)[C@@H]1O[C@H]2CN(Cc3ccccc3)C[C@@H]1O2`, the inhibition in experiment [1] worked out at 3%; in experiment [2] it was 13%.
Taken in the same sequence, the figures for `CCCCNC(=O)[C@@H]1O[C@H]2CN(Cc3ccccc3)C(=O)[C@@H]1O2` were 4% and 18%.

These data come from ChEMBL document CHEMBL1157639, “Identification of inhibitors of drug-resistant Candida albicans strains from a library of bicyclic peptidomimetic compounds” (2010).
